# Only some compounds are listed: those with a hit (about 2.6% of all), similar ones and a draw of the others.
# Runt-SMMHC FRET: Runt domain-CBFb-SMMHC interaction inhibition; Q01196+Q13951; Cerulean-Runt/Venus-CBFb-SMMHC FRET ratio 530/480, 1 h; inhibition, % at 20 µM; actives 0.74% (n = 220,000); AID 1434;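 active means mean inhibition across duplicate retests at 20 µM reaching about 50%, limit read from the data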;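 further: 0% = DMSO wells and 100% = wells with excess untagged CBFb-SMMHC; inhibitors lower the FRET ratio by blocking Runt binding to CBFb-SMMHC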
# Target sequence (Q01196 whole entry, looked up, the tested form may be a part): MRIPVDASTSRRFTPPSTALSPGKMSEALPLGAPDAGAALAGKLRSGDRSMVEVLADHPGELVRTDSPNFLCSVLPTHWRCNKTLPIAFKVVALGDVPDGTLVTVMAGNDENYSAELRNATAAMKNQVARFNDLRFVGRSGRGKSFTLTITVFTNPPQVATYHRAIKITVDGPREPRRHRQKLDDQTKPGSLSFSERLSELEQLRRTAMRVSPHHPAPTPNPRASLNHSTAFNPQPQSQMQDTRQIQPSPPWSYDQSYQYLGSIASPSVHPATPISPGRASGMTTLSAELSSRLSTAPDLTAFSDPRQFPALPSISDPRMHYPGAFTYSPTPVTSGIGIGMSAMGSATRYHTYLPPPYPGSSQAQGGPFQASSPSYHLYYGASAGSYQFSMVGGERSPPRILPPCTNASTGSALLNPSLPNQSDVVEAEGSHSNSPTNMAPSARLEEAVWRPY
# Target sequence (Q13951 whole entry, looked up, the tested form may be a part): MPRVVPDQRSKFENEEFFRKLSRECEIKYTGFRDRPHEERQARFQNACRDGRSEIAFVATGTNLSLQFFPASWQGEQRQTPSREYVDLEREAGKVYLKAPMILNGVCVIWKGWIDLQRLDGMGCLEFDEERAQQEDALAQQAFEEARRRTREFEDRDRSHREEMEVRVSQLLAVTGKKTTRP
# RanGTP-Impb inh: disruptors of Ran-importin-beta complex formation – biochemical, FRET, CFP-Ran, YFP-importin-beta, homogeneous, primary screen. cell-free CFP-Ran/YFP-importin-beta FRET ratio. inhibition, % (no concentration beside the values). actives 1.1% (n = 300,000). AID 2216;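 active means more than half of the replicate wells show a fall in the fluorescence ratio signal beyond about 16%, limit read from the data, passing the limit was not always enough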;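 further: 0% = DMSO wells and 100% = Ran loaded with GDP instead of GTP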
# VIM-2 inh: blocks Pseudomonas aeruginosa VIM-2 metallo-beta-lactamase. inhibition, % at 5.6 µM. actives 0.89% (n = 290,000). purified VIM-2, nitrocefin hydrolysis, epi-absorbance fluorescence. AID 1527;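 active means inhibition above the mean of all tested compounds plus 3 SD, cutoff set per screening run, cut at about 7.5% in these data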;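 further: red hydrolysis product quenches plate fluorescence so inhibitors raise well fluorescence; 0% = enzyme with DMSO and 100% = DMSO without enzyme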
# Runt-CBFb FRET: Runt domain-CBFb interaction inhibition | AID 1496 | actives 0.46% (n = 220,000) | inhibition, % at 20 µM | Q01196+Q13951 | Cerulean-Runt/Venus-CBFb FRET ratio 530/480, 1 h;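 active means inhibition over about 50% at 20 µM in the single-dose screen, limit read from the data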;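 further: 0% = DMSO wells and 100% = excess unlabeled CBFb competitor control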
#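 test system = Cerulean-Runt domain fusion protein, energy donor | probe or stimulus = Venus-CBFb binding partner, 100 nM | incubation = two 1 h room-temperature incubations shielded from light | detection = fluorescence energy transfer, 422 nm excitation, 530/480 nm emission | measure = loss of energy transfer signal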
# IMP-1 inh: blocks Pseudomonas aeruginosa IMP-1 metallo-beta-lactamase; purified IMP-1, nitrocefin hydrolysis, epi-absorbance fluorescence; inhibition, % at 5.6 µM; actives 0.45% (n = 290,000);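 active means inhibition above the mean plus 3 SD of all compounds in the same screening run, cut at about 4.5% in these data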;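 further: 0% = IMP-1 with DMSO and 100% = DMSO wells lacking enzyme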
#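 assay system = purified recombinant IMP-1 metallo-beta-lactamase enzyme | schedule = 15 min preincubation plus 25 min reaction at 25 °C | signal = Epi-absorbance fluorescence, 480 nm excitation, 530 nm emission | read-out basis = percent inhibition from optical density relative to buffer-blank wells | controls = IMP-1 with DMSO as 0%, enzyme-free DMSO as 100%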
# * = called active by the depositor; ? = inconclusive; . = not tested or not shown; ! = repeats disagree.
SMILES,Runt-SMMHC FRET,RanGTP-Impb inh,VIM-2 inh,Runt-CBFb FRET,IMP-1 inh
CC(=O)NC(CC(=O)NNC(=O)c1cc2ccccc2cc1O)c1ccccc1 (stereo not given),.,-3,-6,.,-4
CCOC(=O)CCC(NC(=O)CCCCC(=O)NC(CCC(=O)OCC)C(=O)OCC)C(=O)OCC (stereo not given),1,2,-1,0,-5
c1ccc2[nH]c(SN3CCOCC3)nc2c1,62*,.,-4,4,-2
COc1ccc(Nc2nc(NCCCN3CCOCC3)nc(N)c2[N+](=O)[O-])cc1,-3,-7,1,1,-2
Cc1nc2ccc([N+](=O)[O-])cc2c(=O)n1Cc1ccccc1Br,.,0,1,.,-2
CC(C)NC(=S)n1cc(C(=O)c2cc(Cl)cc(Cl)c2O)cn1,.,21*,-2,.,-2
COc1ccc2nc3oc(C(=O)NC4CCN(Cc5ccccc5)CC4)cc3cc2c1,-3,.,-2,-2,0
CCn1c(SCC(=O)N(C(C)C)C(C)C)nnc1-c1cc2ccccc2cc1O,14,0,12*,14,-7
Cc1ccc(/C=N/Nc2ccc(C(=O)O)cc2)o1,0,8,-3,1,-3
Clc1ccsc1-c1csc(-c2cccnc2)n1,-4,37*,0,-3,-1
Cc1cc(C)n(C(C)CC(=O)Nc2ccc(-c3ccno3)cc2)n1 (stereo not given),.,3,2,.,3
Cc1cccn2c(=O)c3cc(C(=O)NCCN4CCOCC4)c(=N)n(CCCN4CCOCC4)c3nc12,.,131*,2,.,-3
O=c1[nH]cc(NCCc2ccccc2)c(=O)[nH]1,16,43*,-1,9,-1
CCOC(=O)/C=C(\C)Sc1cc(=O)oc2ccccc12,-1,2,2,5,-3
Cc1ccc(-n2nc3c(=O)n(CC(=O)NCc4ccccn4)nc(C)c3c2C)cc1,.,0,-2,.,-3
Cc1ccc(C(=O)O)cc1-c1ccc(/C=C2/NC(=O)N(c3ccccc3)C2=O)o1,39,20*,-4,12,-1
CN(C)CCCNCCCCNC(=O)/C=N/O,-6,-1,-2,0,-2
COc1ccccc1N=c1oc2cc(O)ccc2cc1C(=O)NCC1CCCO1 (stereo not given),-10,174*,-2,43,-3
COC(=O)c1ccc(NC(=O)c2ccc(C)cc2)o1,0,-2,-1,7,5.5*
CCCCC(=O)OCC(=O)N1N=C(c2c[nH]c3ccccc23)C(O)C1c1ccc(OC)cc1 (stereo not given),.,2,-1,.,-2
COCCCNc1nc2nonc2nc1N1CCN(C2CCCC2)CC1,-1,0,-1,-2,1
CC(C)Cc1nnc(NS(=O)(=O)Cc2ccccc2)s1,-5,0,10*,0,-4
Cc1ccc(S(=O)(=O)N(C(=O)c2ccco2)c2cc3sc(=O)oc3c3ccccc23)cc1,37,2,2,11,-1
COc1ccccc1CNC(=O)CCNS(=O)(=O)c1ccc2[nH]c(=O)oc2c1,.,?,-3,.,-2
CC(=O)N(/N=C1\Sc2ccccc2C1=O)c1cccc(C)c1,-8,23*,-2,-6,-2
SMILES,Runt-SMMHC FRET,RanGTP-Impb inh,VIM-2 inh,Runt-CBFb FRET,IMP-1 inh
COc1ccc2[nH]c3c(NCCC4=CCCCC4)ncnc3c2c1,-2,2,-2,.,-2
Nc1ncc(Br)cc1S(=O)(=O)Nc1cc(C(F)(F)F)cc(C(F)(F)F)c1,.,-3,-4,.,2
Cc1ccc2nc3c(cc2c1)c(NC(=O)c1cccnc1)nn3C,25,29*,0,15,-4
Cc1cc([N+](=O)[O-])ccc1NC(=O)c1csc(C)c1C,.,-4,-3,.,-3
C=CCn1c(-c2ccoc2)n[nH]c1=S,1,-2,10*,4,-4
Cc1c(OCC(=O)N[C@H](C(=O)O)c2ccccc2)ccc2c3c(c(=O)oc12)CCCC3,.,5,12*,.,-5
O=C(Nc1cccnc1)/C(N=Nc1cccnc1)=C(\O)c1ccccc1,-4,-2,10*,-1,-4
C=CCOc1ccc(C2C(C#N)=C(N)N(Nc3ccccc3)C3=C2C(=O)CC(C)(C)C3)cc1OC (stereo not given),94*,7,-3,37,-3
CCCCN(CC)CCNC(=O)c1cc2c(-c3ccccc3F)nn(C)c2s1,.,2,9.3*,.,-2

# Screening results deposited in PubChem by several laboratories.
